The list is not random: actives were taken first. Their share in the collection is about 2.6%.
HTRA1 inh: inhibitors of human serine peptidase HTRA1. Q92743. recombinant HTRA1, FP-rhodamine activity-based probe, fluorescence polarization. inhibition, % at 5.96 µM. hit rate 0.5% among 340,000. AID 504803; in the data active = inhibition above about 36%
PRMT1 FP inh: PRMT1 (human) inhibition, primary screen; recombinant PRMT1, activity-based probe fluorescence polarization; inhibition, % at 2.79 µM; hit rate 1.3% among 370,000; AID 652257;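 active = inhibition above about 21% made by adding two undisclosed values, limit read from the data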
Target sequence (Q99873 whole entry, looked up): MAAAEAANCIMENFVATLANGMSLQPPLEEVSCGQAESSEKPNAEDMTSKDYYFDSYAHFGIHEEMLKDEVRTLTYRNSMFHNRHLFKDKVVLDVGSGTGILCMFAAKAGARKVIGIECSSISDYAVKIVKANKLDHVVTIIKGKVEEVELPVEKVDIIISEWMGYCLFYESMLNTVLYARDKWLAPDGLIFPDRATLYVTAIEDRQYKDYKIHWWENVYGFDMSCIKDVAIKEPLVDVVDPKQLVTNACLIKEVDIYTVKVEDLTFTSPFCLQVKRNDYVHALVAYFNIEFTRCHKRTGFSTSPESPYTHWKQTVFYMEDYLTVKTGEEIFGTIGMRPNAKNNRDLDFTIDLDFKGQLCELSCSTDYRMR
ABHD4 inh: inhibitors of mouse ABHD4. purified mABHD4, FP-Rh probe fluorescence polarization. inhibition, % at 8.92 µM. Q8VD66. hit rate 0.54% among 370,000;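 active = inhibition exceeding the mean over every tested compound plus 3 SD, cut at about 30% in these data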
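system = mouse ABHD4 enzyme, wild type | medium = HEPES pH 7.0, NaCl, Pluronic buffer | also added = FP-Rh probe | incubation = Enzyme–compound pre-incubation 45 min, then probe 60 min, both 25 °C | technique = fluorescence polarization, excitation 525 nm, emission 598 nm, BODIPY TMR filters | controls = S159A mutant high control, sample median low control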
TCR CD3 inh: inhibitors of human TCR-CD3 interaction. hit rate 0.37% among 360,000. TAMRA-labeled TCR probe fluorescence, biochemical. inhibition, % at 9.4 µM; in the data active = inhibition above about 19%;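 also: recombinant mutant TCR 2C K166C tagged with TAMRA read by polarization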
SIAE inh: human SIAE inhibition, primary screen | Q9HAT2 | SIAE FP-Rh probe binding, fluorescence polarization | inhibition, % at 9.66 µM | hit rate 0.69% among 370,000;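 active = inhibition above a cutoff: mean of compounds within the control limits plus 3 SD of those, cut at about 17% in these data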
mABHD4 conf: ABHD4 (mouse) inhibition, FP confirmation; shares compounds with ABHD4 inh; purified mABHD4, FP-Rh probe fluorescence polarization; inhibition, % at 8.92 µM; hit rate 55% among 1,800; AID 720658;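 active = mean inhibition across replicates above the hit cutoff set in the primary screen, cut at about 30% in these data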
Numbers stand for hits; 0 = inactive; - = not tested or not shown.

SMILES	HTRA1 inh	PRMT1 FP inh	ABHD4 inh	TCR CD3 inh	SIAE inh	mABHD4 conf
COc1ccccc1N(C)c1cc2c(c3c1ccn3C)C1CCC2C1 (stereo not given)	-	0	33.4	0	0	0
O=C(Nc1ccc(N2CCCC2)cc1)c1ccc(Cl)cc1Cl	0	0	0	0	0	-
O=C1C[C@H](c2ccc3ccccc3c2)N=C2N1/C(=C\c1ccccc1)[C@@H](c1ccccc1C(F)(F)F)N2Cc1ccc2c(c1)OCO2	-	0	0	-	0	-
O=C(CSc1nc2ccccc2c(=O)n1-c1ccccc1F)Nc1ccc2c(c1)CCC2	0	0	0	0	0	-
O=C1CS/C(=C\[N+](=O)[O-])N1c1ccccc1	0	0	31	0	0	0
Cc1cccc(N(CC(=O)NCc2ccc3c(c2)OCO3)C(=O)CCC(=O)Nc2ccccn2)c1	0	0	39.9	0	0	0
O=C(O)c1ccc(NCCc2ccc(Cl)cc2)c([N+](=O)[O-])c1	0	0	57.4	0	0	53.0
O=C(O)c1cc(-c2ccc(/C=N/NC(=S)Nc3ccccc3)o2)ccc1Cl	-	0	39	0	0	50
N#C/C(=C/C1=C(N2CCOCC2)C(=C/c2ccc(Cl)cc2Cl)/CC1)C(=O)Nc1ccccc1F	0	0	40.0	0	0	0
COc1ccc(C(=O)C2(C(=O)Nc3cc(C)cc(C)c3)CC(c3ccccc3C(F)(F)F)=NO2)cc1 (stereo not given)	-	0	0	-	0	-
Cc1cc2c(NC(=O)Nc3ccc(C(F)(F)F)cc3)cccc2nn1	0	0	109	0	0	0
Clc1cccc(CSc2ncnc3sc4c(c23)CCCC4)c1	-	0	0	-	0	-
CN1C[C@]2(C=C3CCCCC3n3c(=O)n(-c4ccccc4)c(=O)n32)N(C(=O)OCc2ccccc2)C1=NC(=O)c1ccccc1 (stereo not given in full)	-	0	0	-	0	-
O=C(CSC1=NNC(c2ccccn2)S1)Nc1ccc(C(F)(F)F)cc1 (stereo not given)	0	24	39	0	0	0
O=C(O)[C@H]1CC=C[C@H]2CCN(Cc3ccc(Cl)c(Cl)c3)C(=O)[C@@H]12	0	0	30	0	0	0
O=C(CNS(=O)(=O)c1cccc2ccccc12)N1CCN(c2ncccn2)CC1	-	0	0	-	0	-
O=[N+]([O-])c1c(NCCCO)cc(SCc2ccco2)c2nonc12	0	64	54	0	0	0
CSc1ccc(C(c2c(C(=O)O)[nH]c3ccccc23)c2c(C(=O)O)[nH]c3ccccc23)cc1	0	0	46	0	0	61
C=CCn1c(SCCN2CCOCC2)nc2c1c(=O)[nH]c(=O)n2C	0	0	0	0	0	-
Nc1ccc2c(O)cc(S(=O)(=O)O)cc2c1	0	-	39	0	0	0
C=CC[C@]1(O)C(=O)N(c2ccccc2)c2ccccc21	-	0	0	-	0	-
NC(=O)c1c(N)[nH]c(C(=O)c2ccccc2)c1-c1cccc2ccccc12	-	0	0	-	0	-
CCc1ccc2[nH]c(O)c(N=NC3=NC(=O)CS3)c2c1	0	0	31	0	0	41
Cc1nn(-c2ccccc2)c2c1C(c1ccc([N+](=O)[O-])cc1)C(C#N)=C(N)O2 (stereo not given)	0	0	42	0	0	0
CCOC(=O)N1CCN(C(=O)c2cc3sccc3n2C)CC1	0	0	0	0	0	-
SMILES	HTRA1 inh	PRMT1 FP inh	ABHD4 inh	TCR CD3 inh	SIAE inh	mABHD4 conf
CCOC(=O)c1c(C)oc2c1c(CN1CCN(C(=O)OCC)CC1)c(O)c1ccccc12	0	0	31	0	0	39
Nn1cc(-c2ccccc2)nc1SCC(=O)Nc1cccc(S(N)(=O)=O)c1	0	0	0	0	0	-
O=C(O)c1ccccc1Nc1ccccc1	0	0	0	0	0	-
Cc1ccc(CSc2nnc(-c3n[nH]c4c3CCC4)n2N)cc1	-	0	0	-	0	-
Cc1ccc(Nc2ccc(C(=O)O)cc2[N+](=O)[O-])cc1	0	0	29.5	0	0	54.7
CCCCC#Cc1ccccc1COC[B-](F)(F)F	-	0	75	0	0	75
O=C1C(Cl)=C(Nc2ccc(O)cc2)C(=O)c2ccccc21	0	36	41	0	0	54
Nc1[nH]c(C(=O)c2ccccc2)c(-c2ccc(Cl)cc2)c1C(=O)NCCC1=CCCCC1	-	0	0	-	0	-
